Results taken from ChEMBL document CHEMBL4038284, “Synthesis of novel quinoline-based 4,5-dihydro-1H-pyrazoles as potential anticancer, antifungal, antibacterial and antiprotozoal agents” (Eur J Med Chem, 2017).
Converted amounts (≈) assume the structure as drawn.

Tests used:
Candida albicans [1] = experiment: Antifungal activity against Candida albicans ATCC 10231 incubated for 48 hrs under dark condition by broth microdilution method; format: functional; conditions: ATCC 10231, 48 h
Outline: (§1)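 CLSI M27-A3 broth microdilution in RPMI-1640, DMSO ≤1%, compounds at 250-0.98 µg/mL final. Inoculum 1-5 × 10^3 CFU/mL. Incubated 48 h at 30 °C in a moist dark chamber, read at OD405. MIC80 and MIC50 taken from % inhibition dose-response curves (mean ± SEM, triplicate). Amphotericin B was the positive control.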

Pseudomonas aeruginosa = experiment: Antibacterial activity against Pseudomonas aeruginosa ATCC 27853 after 24 hrs by resazurin dye based microdilution assay; format: functional; conditions: ATCC 27853, 24 h
Outline: (§2)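 MIC taken as the lowest concentration giving visible inhibition and/or by resazurin (1 mg/mL). Gentamicin was the control. Run in duplicate, repeated at least three times.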

Staphylococcus aureus [2] = experiment: Antibacterial activity against vancomycin-intermediate Staphylococcus aureus after 24 hrs by resazurin dye based microdilution assay; format: functional; outline: as §2
Candida albicans [3] = experiment: Growth inhibition of Candida albicans ATCC 10231 at 125 ug/ml incubated for 48 hrs under dark condition by broth microdilution method relative to control; format: functional; conditions: ATCC 10231, 48 h, read-out: GI
Outline: (§3)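 CLSI M27-A3 broth microdilution in RPMI-1640, DMSO ≤1%. Inoculum 1-5 × 10^3 CFU/mL. Incubated 48 h at 30 °C, dark. % inhibition = 100 − (OD405 test − sterility control)/(OD405 growth control − sterility control), with growth and sterility control wells. Triplicate.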

Candida albicans [4] = experiment: Growth inhibition of Candida albicans ATCC 10231 at 15.62 ug/ml incubated for 48 hrs under dark condition by broth microdilution method relative to control; format: functional; conditions: ATCC 10231, 48 h, read-out: GI; outline: as §3
Klebsiella pneumoniae [5] = experiment: Antibacterial activity against ESBL positive Klebsiella pneumoniae ATCC 700603 after 24 hrs by resazurin dye based microdilution assay; format: functional; conditions: Klebsiella pneumoniae, 700603, 24 h; outline: as §2
Cryptococcus neoformans [6] = experiment: Growth inhibition of Cryptococcus neoformans ATCC 32264 at 15.62 ug/ml incubated for 48 hrs under dark condition by broth microdilution method relative to control; format: functional; conditions: ATCC 32264, 48 h, read-out: GI; outline: as §3
Candida albicans [7] = experiment: Growth inhibition of Candida albicans ATCC 10231 at 31.25 ug/ml incubated for 48 hrs under dark condition by broth microdilution method relative to control; format: functional; conditions: ATCC 10231, 48 h, read-out: GI; outline: as §3
Staphylococcus aureus [8] = experiment: Antibacterial activity against methicillin-resistant Staphylococcus aureus ATCC 43300 after 24 hrs by resazurin dye based microdilution assay; format: functional; conditions: ATCC 43300, 24 h
Outline: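 Broth microdilution in Mueller Hinton broth, inoculum 5 × 10^5 – 8 × 10^5. Compound stocks diluted in MHB with 5% DMSO and 0.1% Tween 80. Incubation 24 h at 35-37 °C. MIC is the lowest concentration with visible growth inhibition and/or by resazurin (1 mg/mL) read-out. Gentamicin as control. Run in duplicate, replicated at least three times.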

Leishmania panamensis = experiment: Antileshmanial activity against EpiR/GFP fused Leishmania panamensis MHOM/CO/87/UA140 intracellular amastigotes infected in human […] cells after 72 hrs by flow cytometric method; format: functional, cell-based; conditions: MHOM/CO/87/UA140, 72 h
Outline: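 PMA-treated U-937 cells (3 × 10^5 cells/mL) infected with stationary-phase GFP L. panamensis promastigotes (15:1), 3 h at 34 °C, then washed. After 24 h, compounds added at 50, 12.5, 3.125 and 0.78 µg/mL for 72 h at 37 °C. EC50 by Probit; triplicate, two experiments.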

Candida albicans [9] = experiment: Growth inhibition of Candida albicans ATCC 10231 at 3.4 ug/ml incubated for 48 hrs under dark condition by broth microdilution method relative to control; format: functional; conditions: ATCC 10231, 48 h, read-out: GI
Klebsiella pneumoniae [10] = experiment: Antibacterial activity against carbapenemase positive Klebsiella pneumoniae BAA 1705 after 24 hrs by resazurin dye based microdilution assay; format: functional; conditions: BAA 1705, 24 h; outline: as §2
Cryptococcus neoformans [11] = experiment: Growth inhibition of Cryptococcus neoformans ATCC 32264 at 125 ug/ml incubated for 48 hrs under dark condition by broth microdilution method relative to control; format: functional; conditions: ATCC 32264, 48 h, read-out: GI; outline: as §3
Cryptococcus neoformans [12] = experiment: Growth inhibition of Cryptococcus neoformans ATCC 32264 at 250 ug/ml incubated for 48 hrs under dark condition by broth microdilution method relative to control; format: functional; conditions: ATCC 32264, 48 h, read-out: GI; outline: as §3
Trypanosoma cruzi = experiment: Antitrypanosomal activity against Trypanosoma cruzi Tulahuen intracellular amastigote harboring LacZ infected in human U937 cells after 72 hrs by CPRG/Nonidet reagent based spectrophotometric method; format: functional, cell-based; conditions: U-937, 72 h
Outline: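 U-937 cells at 2.5 × 10^5 cells/mL in RPMI-1640 with 10% serum and 0.1 µg/mL PMA were infected with β-galactosidase-transfected Tulahuen epimastigotes at 5 parasites per cell. Infected cells were exposed to 50, 12.5, 3.125 and 0.78 µg/mL for 72 h. CPRG (100 uM) and 0.1% Nonidet P-40 were added for 3 h, read at 570 nm. EC50 by Probit. Triplicate, at least two experiments; benznidazole as reference.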

Cryptococcus neoformans [13] = experiment: Antifungal activity against Cryptococcus neoformans ATCC 32264 incubated for 48 hrs under dark condition by broth microdilution method; format: functional; conditions: ATCC 32264, 48 h; outline: as §1
Cryptococcus neoformans [14] = experiment: Growth inhibition of Cryptococcus neoformans ATCC 32264 at 62.5 ug/ml incubated for 48 hrs under dark condition by broth microdilution method relative to control; format: functional; conditions: ATCC 32264, 48 h, read-out: GI; outline: as §3
Escherichia coli = experiment: Antibacterial activity against Escherichia coli ATCC 25922 after 24 hrs by resazurin dye based microdilution assay; format: functional; conditions: ATCC 25922, 24 h; outline: as §2
Candida albicans [15] = experiment: Growth inhibition of Candida albicans ATCC 10231 at 250 ug/ml incubated for 48 hrs under dark condition by broth microdilution method relative to control; format: functional; conditions: ATCC 10231, 48 h, read-out: GI; outline: as §3
Candida albicans [16] = experiment: Growth inhibition of Candida albicans ATCC 10231 at 7.8 ug/ml incubated for 48 hrs under dark condition by broth microdilution method relative to control; format: functional; conditions: ATCC 10231, 48 h, read-out: GI; outline: as §3
Neisseria gonorrhoeae = experiment: Antibacterial activity against beta lactamase positive Neisseria gonorrhoeae ATCC 31426 by oxidase test; format: functional
Outline: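 Agar dilution MIC on GC agar with 1% isovitalex containing increasing compound concentrations. Plates inoculated with about 1×10^4 CFU (5 µL). MIC is the lowest concentration that inhibited growth, with growth confirmed by oxidase test. Run in duplicate, repeated at least three times.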

Staphylococcus aureus [17] = experiment: Antibacterial activity against methicillin-sensitive Staphylococcus aureus ATCC 25923 after 24 hrs by resazurin dye based microdilution assay; format: functional; conditions: ATCC 25923, 24 h; outline: as §2
Plasmodium falciparum = experiment: Antiplasmodial activity against chloroquine-sensitive Plasmodium falciparum 3D7 assessed as reduction in parasitic LDH activity after 48 hrs by Malstat reagent based […] method; format: functional; conditions: 3D7, 48 h
Outline: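 Unsynchronized P. falciparum 3D7 at 0.5% parasitemia and 1% hematocrit in RPMI with 3% Albumax II. Exposed to 100, 25, 6.25 and 1.56 µg/mL for 48 h at 37 °C under 90% N2/5% CO2/5% O2. After three freeze-thaw cycles, LDH measured with Malstat and NBT/PES, 1 h in the dark, read at 650 nm. IC50 by Probit; triplicate, ≥2 experiments.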

Cryptococcus neoformans [18] = experiment: Growth inhibition of Cryptococcus neoformans ATCC 32264 at 31.25 ug/ml incubated for 48 hrs under dark condition by broth microdilution method relative to control; format: functional; conditions: ATCC 32264, 48 h, read-out: GI; outline: as §3
Cryptococcus neoformans [19] = experiment: Growth inhibition of Cryptococcus neoformans ATCC 32264 at 3.4 ug/ml incubated for 48 hrs under dark condition by broth microdilution method relative to control; format: functional; conditions: ATCC 32264, 48 h, read-out: GI
Cryptococcus neoformans [20] = experiment: Growth inhibition of Cryptococcus neoformans ATCC 32264 at 7.8 ug/ml incubated for 48 hrs under dark condition by broth microdilution method relative to control; format: functional; conditions: ATCC 32264, 48 h, read-out: GI; outline: as §3
Candida albicans [21] = experiment: Growth inhibition of Candida albicans ATCC 10231 at 62.5 ug/ml incubated for 48 hrs under dark condition by broth microdilution method relative to control; format: functional; conditions: ATCC 10231, 48 h, read-out: GI; outline: as §3
U-937 = experiment: Cytotoxicity against human U937 cells after 72 hrs by MTT assay; format: cell-based; conditions: u-937, 72 h
Outline: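 Exponentially growing U-937 at 1 × 10^5 cells/mL in RPMI-1640 with 10% FBS were exposed to 200, 50, 12.5 and 3.125 µg/mL for 72 h at 37 °C, 5% CO2. MTT for 3 h, stopped with isopropanol/SDS, formazan read at 570 nm, blank-corrected. LC50 by Probit from % viability against untreated cells. Triplicate, at least two independent experiments.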

| SMILES | MIC50 (Candida albicans [1]) [µg/mL] | MIC80 (Candida albicans [1]) [µg/mL] | MIC (Pseudomonas aeruginosa) [µg/mL] | MIC (Staphylococcus aureus [2]) [µg/mL] | inhibition of growth at 125 µg/mL (Candida albicans [3]) [%] | inhibition of growth at 15.62 µg/mL (Candida albicans [4]) [%] | MIC (Klebsiella pneumoniae [5]) [µg/mL] | inhibition of growth at 15.62 µg/mL (Cryptococcus neoformans [6]) [%] | inhibition of growth at 31.25 µg/mL (Candida albicans [7]) [%] | MIC (Staphylococcus aureus [8]) [µg/mL] | EC50 (Leishmania panamensis) [µg/mL] | inhibition of growth at 3.4 µg/mL (Candida albicans [9]) [%] | MIC (Klebsiella pneumoniae [10]) [µg/mL] | inhibition of growth at 125 µg/mL (Cryptococcus neoformans [11]) [%] | inhibition of growth at 250 µg/mL (Cryptococcus neoformans [12]) [%] | EC50 (Trypanosoma cruzi) [µg/mL] | MIC50 (Cryptococcus neoformans [13]) [µg/mL] | MIC80 (Cryptococcus neoformans [13]) [µg/mL] | inhibition of growth at 62.5 µg/mL (Cryptococcus neoformans [14]) [%] | MIC (Escherichia coli) [µg/mL] | also measured |
| --- | --- | --- | --- | --- | --- | --- | --- | --- | --- | --- | --- | --- | --- | --- | --- | --- | --- | --- | --- | --- | --- |
| Clc1cc(Cl)cc(N2N=C(c3ccc(Br)cc3)CC2c2cccc(Nc3ccnc4cc(Cl)ccc34)c2)c1 (stereo not given) | ≥ 250 | ≥ 250 | > 1000 | > 1000 | 7.23 | 1.92 | > 1000 | 0 | 2.07 | > 1000 | 2.77 (≈ 4.45 µM) | 0 | > 1000 | 0 | 13.3 | 28.3 (≈ 45.4 µM) | ≥ 250 | ≥ 250 | 0 | > 1000 | inhibition of growth at 250 µg/mL (Candida albicans [15]): 13.7%; inhibition of growth at 7.8 µg/mL (Candida albicans [16]): 1.43%; MIC (Neisseria gonorrhoeae): > 1000 µg/mL; MIC (Staphylococcus aureus [17]): > 1000 µg/mL; EC50 (Plasmodium falciparum): 14.4 µg/mL (≈ 23.1 µM); inhibition of growth at 31.25 µg/mL (Cryptococcus neoformans [18]): 0%; inhibition of growth at 3.4 µg/mL (Cryptococcus neoformans [19]): 0%; inhibition of growth at 7.8 µg/mL (Cryptococcus neoformans [20]): 0%; inhibition of growth at 62.5 µg/mL (Candida albicans [21]): 4.45%; LC50 (U-937): > 200 µg/mL |
| COc1ccc(C2=NN(c3cc(Cl)cc(Cl)c3)C(c3cccc(Nc4ccnc5cc(Cl)ccc45)c3)C2)cc1 (stereo not given) | ≥ 250 | ≥ 250 | > 1000 | > 1000 | 10.3 | 1.75 | > 1000 | 2.11 | 5.03 | > 1000 | 12.6 (≈ 22 µM) | 1.02 | > 1000 | 10.2 | 43 | 31 (≈ 54.1 µM) | ≥ 250 | ≥ 250 | 6.18 | > 1000 | inhibition of growth at 250 µg/mL (Candida albicans [15]): 27.9%; inhibition of growth at 7.8 µg/mL (Candida albicans [16]): 1.72%; MIC (Neisseria gonorrhoeae): > 1000 µg/mL; MIC (Staphylococcus aureus [17]): > 1000 µg/mL; EC50 (Plasmodium falciparum): 10.4 µg/mL (≈ 18.1 µM); inhibition of growth at 31.25 µg/mL (Cryptococcus neoformans [18]): 3.09%; inhibition of growth at 3.4 µg/mL (Cryptococcus neoformans [19]): 0%; inhibition of growth at 7.8 µg/mL (Cryptococcus neoformans [20]): 0%; inhibition of growth at 62.5 µg/mL (Candida albicans [21]): 9.34%; LC50 (U-937): > 200 µg/mL |
